{
  "source": "PubChem BioAssay AID488897",
  "about": "(Broad Institute, 2010)",
  "note": "Inconclusive results are not listed. The source made the active and inactive calls.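 Rule for the calls: active = fitted half-maximal concentration for caspase signal rise at or below the highest valid tested dose; inconclusive = flat fit at 30 to 70% of control, or poor fit; inactive = the rest.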",
  "data": [
    {"test_system": "not listed separately", "assay": "apoptosis induction, A1-2A-tBid fibroblasts – cell-based, tBid as inducer, caspase 3/7 luminescence, dry powder, A1 inhibitor project, dose response (AID 488897)", "settings": "MEF A1-2A-tBid cells, caspase 3/7 luminescence, 3 h; at 150 µM (top of the series)", "in_short": "(§1)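 Material: tBid-primed A1-2A-tBid mouse embryonic fibroblasts / Input: 2500 cells/well / Signal: luminescence, Caspase-Glo 3/7 DEVD-luciferin reagent diluted 1:1 in 50 mM HEPES / Read-out: caspase activation from luminescence increase / Buffer or medium: TSA added at seeding / Doses: pinned compound in dose-response series / Times: 3 h compound at 37 °C, 1 h reagent at RT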", "values": [
      {"smiles": "C=C1[C@@H](C)[C@H]2[C@H](Cc3ccccc3)NC(=O)[C@]23[C@H](OC(C)=O)/C=C/[C@](C)(O)C(=O)[C@@H](C)C/C=C/[C@H]3[C@@H]1O", "caspase activation": "0.731% (inactive)"},
      {"smiles": "COc1cc(/C=C(/C#N)c2nc3ccccc3[nH]2)ccc1OCC(=O)Nc1ccccc1C(C)C", "caspase activation": "1.39% (inactive)"}
    ]},
    {"test_system": "MEF A1-2A-tBid cells, caspase 3/7 luminescence, 3 h", "assay": "apoptosis induction, A1-2A-tBid fibroblasts – cell-based, tBid as inducer, caspase 3/7 luminescence, dry powder, A1 inhibitor project, dose response (AID 488897)", "settings": "not given", "in_short": "as §1", "values": [
      {"smiles": "Cc1cc(C(=O)CCl)c(C)n1CCc1ccc(Cl)cc1", "AC50": "8.01 µM"},
      {"smiles": "CC(=O)N[C@H]1[C@H](O[C@H]2CC[C@@]3(C)C(CC[C@]4(C)C3CC=C3[C@@H]5CC(C)(C)CC[C@]5(C(=O)OC5OCC(O)C(O)C5O)C(O)C[C@]34C)C2(C)C)O[C@H](COC2OCC(O)C(OC3OCC(O)C(O)C3O)C2O)[C@@H](O[C@@H]2O[C@@H](C)[C@H](O)[C@@H](O)[C@H]2O[C@@H]2O[C@@H](C)[C@H](O)[C@@H](O)[C@H]2O)[C@@H]1O", "note": "(stereo partly drawn)", "AC50": "12.2 µM"},
      {"smiles": "Cc1cccc(NC(=O)/C(C#N)=C/c2cn(CC(=O)NCc3ccco3)c3ccccc23)c1", "AC50": "7.59 µM"},
      {"smiles": "Cc1c(CCOC(=O)c2ccc(N3CCOCC3)c([N+](=O)[O-])c2)sc[n+]1CC#N", "AC50": "16.7 µM"},
      {"smiles": "CCc1nnc(NC(=O)c2nc(S(=O)(=O)Cc3ccccc3)ncc2Cl)s1", "AC50": "> 68 µM (inactive)"},
      {"smiles": "O=C(CCl)N=c1sccn1Cc1ccccc1Cl", "AC50": "1.93 µM"},
      {"smiles": "O=C(Oc1cccc(/C=N/Nc2nc(Nc3ccccc3)nc(N3CCOCC3)n2)c1)c1ccco1", "AC50": "17.6 µM"},
      {"smiles": "CCc1cc2c(=O)c(-c3cnn(-c4ccccc4)c3)c(C)oc2cc1OCC(=O)Nc1cccc(C)c1", "AC50": "> 100 µM (inactive)"},
      {"smiles": "Cn1c(=NC(=O)CCl)sc2ccccc21", "AC50": "3.22 µM"},
      {"smiles": "CCOC(=O)CSC1=N/C(=C/c2ccc(-n3cncn3)cc2)C(=O)N1C(C)=O", "AC50": "9.07 µM"},
      {"smiles": "COc1ccc(N(C(=O)CCl)C(C(=O)NCCc2ccccc2)c2cccs2)cc1Cl", "note": "(stereo not drawn)", "AC50": "> 150 µM (inactive)"},
      {"smiles": "Cc1c(C=O)c(C=O)c(C)n1Cc1ccccc1", "AC50": "6.11 µM"},
      {"smiles": "Cc1ccc(CS(=O)(=O)c2ncc(Cl)c(C(=O)Nc3nnc(C(C)C)s3)n2)cc1", "AC50": "> 46 µM (inactive)"},
      {"smiles": "COc1cccc(C(=O)C(C#N)=C(SC)SC)c1", "AC50": "2.71 µM"},
      {"smiles": "Cc1cccc(CS(=O)(=O)c2ncc(Cl)c(C(=O)Nc3nnc(C(C)C)s3)n2)c1", "AC50": "> 46 µM (inactive)"},
      {"smiles": "Nc1nc(F)nc2c1ncn2[C@@H]1O[C@H](CO)[C@@H](O)[C@H]1O", "AC50": "2.35 µM"},
      {"smiles": "C/C1=C/C(=O)O[C@@H]2C[C@@H](CC[C@H](C)/C=C\\CC1)O[C@@](O)(C1CSC(=O)N1)C2", "note": "(stereo partly drawn)", "AC50": "0.695 µM"},
      {"smiles": "CC(=O)OC(C)(C)/C=C/C(=O)[C@](C)(O)C1[C@H](O)C[C@@]2(C)C3CC=C4C(C[C@H](O)C(=O)C4(C)C)[C@]3(C)C(=O)C[C@]12C", "note": "(stereo partly drawn)", "AC50": "> 150 µM (inactive)"},
      {"smiles": "CC(C)(C)n1nc(-c2ccc(Cl)cc2)c2c(N)ncnc21", "AC50": "> 150 µM (inactive)"},
      {"smiles": "Cc1ccc(Sc2c([N+](=O)[O-])c(=O)n(C)c3ccccc23)cc1", "AC50": "18.1 µM"},
      {"smiles": "C=C1[C@@H](C)[C@H]2[C@H](Cc3ccccc3)NC(=O)[C@]23OC(=O)/C=C\\[C@H](O)CCC[C@@H](C)C/C=C/[C@H]3[C@@H]1O", "AC50": "12.7 µM"}
    ]}
  ]
}
